# Test results published in ChEMBL document CHEMBL4706649, “Design, synthesis and biological evaluation of new benzoxazolone/benzothiazolone derivatives as multi-target agents against Alzheimer's disease” (Eur J Med Chem, 2021).
# The source made the active and inactive calls. The rule behind the calls is not given here.
# Tested on: THP-1
# Test: Antiinflammatory activity in LPS-induced human THP-1 cells assessed as reduction in IL1beta release at 10 uM peincubated for 1 hr followed by LPS stimulation and measured after 24 hrs by EIA
# Type: functional, cell-based
# Details: time 25.0 hrs
# How it was run: (§1)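 THP-1 cells grown in RPMI 1640 with 10% FCS, penicillin and streptomycin at 37 °C, 5% CO2, then plated overnight at 4×10⁴ cells/well. Test compound added 1 h before 100 ng/ml E. coli O111:B4 LPS; 24 h incubation. Untreated and LPS-only controls. […]; cytokine read by EIA at 450 nm against a standard curve. At least triplicate.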
row,SMILES,Activity
1,Cn1c(=O)oc2cc(NC(=O)CCN3CCN(Cc4ccccc4)CC3)ccc21,Active
2,Cn1c(=O)sc2cc(NC(=O)CCCN3CCN(Cc4ccccc4)CC3)ccc21,Active
3,Cn1c(=O)oc2cc(NC(=O)CCCN3CCN(Cc4ccccc4)CC3)ccc21,Active
4,Cn1c(=O)sc2cc(NC(=O)CCN3CCN(Cc4ccccc4)CC3)ccc21,Active
5,Cn1c(=O)oc2cc(C(=O)CCN3CCN(Cc4ccccc4)CC3)ccc21,Active

# Tested on: THP-1
# Test: Antiinflammatory activity in LPS-induced human THP-1 cells assessed as reduction in TNFalpha release at 10 uM peincubated for 1 hr followed by LPS stimulation and measured after 24 hrs by EIA
# Type: functional, cell-based
# Details: time 25.0 hrs
# How it was run: as §1
row,SMILES,Activity
1,Cn1c(=O)oc2cc(NC(=O)CCN3CCN(Cc4ccccc4)CC3)ccc21,Active
2,Cn1c(=O)sc2cc(NC(=O)CCCN3CCN(Cc4ccccc4)CC3)ccc21,Active
3,Cn1c(=O)oc2cc(NC(=O)CCCN3CCN(Cc4ccccc4)CC3)ccc21,Active
4,Cn1c(=O)sc2cc(NC(=O)CCN3CCN(Cc4ccccc4)CC3)ccc21,Active
5,Cn1c(=O)oc2cc(C(=O)CCN3CCN(Cc4ccccc4)CC3)ccc21,Active

# Target: Acetylcholinesterase (Electrophorus electricus, UniProt O42275)
# Test: Inhibition of electric eel AChE using acetylthiocholine iodide as substrate preincubated for 10 mins followed by substrate addition and measured for 10 mins by Ellman's method
# Details: not given
# Chain of Acetylcholinesterase (O42275 whole entry): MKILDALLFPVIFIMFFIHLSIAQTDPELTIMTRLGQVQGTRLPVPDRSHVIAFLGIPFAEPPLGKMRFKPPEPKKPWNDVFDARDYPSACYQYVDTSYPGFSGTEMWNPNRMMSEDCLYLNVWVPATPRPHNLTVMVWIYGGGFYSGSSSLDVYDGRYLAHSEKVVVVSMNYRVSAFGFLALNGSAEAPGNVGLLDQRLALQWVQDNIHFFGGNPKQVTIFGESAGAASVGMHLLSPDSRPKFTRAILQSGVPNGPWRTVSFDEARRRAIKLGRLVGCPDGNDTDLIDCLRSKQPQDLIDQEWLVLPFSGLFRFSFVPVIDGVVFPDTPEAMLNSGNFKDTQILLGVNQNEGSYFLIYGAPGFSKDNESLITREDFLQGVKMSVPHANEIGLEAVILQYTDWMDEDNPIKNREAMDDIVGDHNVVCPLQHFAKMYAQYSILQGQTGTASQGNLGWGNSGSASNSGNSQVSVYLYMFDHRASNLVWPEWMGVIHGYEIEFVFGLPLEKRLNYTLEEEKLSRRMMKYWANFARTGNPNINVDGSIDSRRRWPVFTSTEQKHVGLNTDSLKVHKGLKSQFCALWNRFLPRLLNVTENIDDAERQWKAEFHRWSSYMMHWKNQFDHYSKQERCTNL
row,SMILES,IC50
1,Cn1c(=O)oc2cc(NC(=O)CCN3CCN(Cc4ccccc4)CC3)ccc21,6.94 µM
2,Cn1c(=O)sc2cc(NC(=O)CCN3CCC(Cc4ccccc4)CC3)ccc21,31.9 µM
3,Cn1c(=O)sc2cc(NC(=O)CCCN3CCN(Cc4ccccc4)CC3)ccc21,1.96 µM
4,Cn1c(=O)oc2cc(NC(=O)CCCN3CCN(Cc4ccccc4)CC3)ccc21,6 µM
5,Cn1c(=O)oc2cc(NC(=O)CCN3CCC(Cc4ccccc4)CC3)ccc21,24.6 µM
6,CN(CCC(=O)Nc1ccc2c(c1)oc(=O)n2C)Cc1ccccc1,52.4 µM
7,CN(CCC(=O)Nc1ccc2c(c1)sc(=O)n2C)Cc1ccccc1,49.5 µM
8,Cn1c(=O)sc2cc(NC(=O)CCN3CCN(Cc4ccccc4)CC3)ccc21,2.34 µM
9,Cn1c(=O)oc2cc(NC(=O)CCN3CCN(Cc4ccc(F)cc4)CC3)ccc21,16.1 µM
10,Cn1c(=O)oc2cc(NC(=O)CCCCN3CCN(Cc4ccccc4)CC3)ccc21,30.9 µM
11,Cn1c(=O)sc2cc(NC(=O)CCCCN3CCN(Cc4ccccc4)CC3)ccc21,14 µM
12,Cn1c(=O)oc2cc(C(=O)CCN3CCN(Cc4ccccc4)CC3)ccc21,0.89 µM

# Target: Acetylcholinesterase (Electrophorus electricus) (UniProt O42275)
# Test: Inhibition of electric eel AChE at 100 uM using acetylthiocholine iodide as substrate preincubated for 10 mins followed by substrate addition and measured for 10 mins by Ellman's method relative to control
# Details: time 20.0 min
# How it was run: (§2)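 Ellman single-concentration screen in 50 mM Tris-HCl pH 8.0 with DTNB (6.8 mM stock) and 1% DMSO. Enzyme solution 0.4 U/mL AChE or 0.8 U/mL BChE. Compound and enzyme preincubated 10 min at 25 °C, then ATI (10 mM stock) or BTI (30 mM stock) added. A412 followed for 10 min, blank-subtracted, % inhibition versus no-compound control. Triplicate.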
# Chain of Acetylcholinesterase (Electrophorus electricus) (O42275 24-633 limits assumed): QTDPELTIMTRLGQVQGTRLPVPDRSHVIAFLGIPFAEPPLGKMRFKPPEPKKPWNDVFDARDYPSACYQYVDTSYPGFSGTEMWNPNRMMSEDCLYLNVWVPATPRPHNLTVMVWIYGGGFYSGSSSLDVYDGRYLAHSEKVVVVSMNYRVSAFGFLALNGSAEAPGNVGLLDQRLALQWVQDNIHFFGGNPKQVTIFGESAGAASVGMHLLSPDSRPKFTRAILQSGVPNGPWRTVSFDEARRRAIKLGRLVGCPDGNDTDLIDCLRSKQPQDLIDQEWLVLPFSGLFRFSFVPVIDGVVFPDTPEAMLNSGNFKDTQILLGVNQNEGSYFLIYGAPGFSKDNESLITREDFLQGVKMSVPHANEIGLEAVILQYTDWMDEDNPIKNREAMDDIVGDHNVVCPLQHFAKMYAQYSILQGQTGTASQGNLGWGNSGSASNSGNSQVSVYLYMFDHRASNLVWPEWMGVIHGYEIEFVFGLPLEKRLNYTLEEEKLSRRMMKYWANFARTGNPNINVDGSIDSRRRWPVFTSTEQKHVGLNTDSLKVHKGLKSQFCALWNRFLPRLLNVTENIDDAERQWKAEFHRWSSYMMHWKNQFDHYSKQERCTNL
row,SMILES,inhibition
1,Cn1c(=O)oc2cc(NC(=O)CCN3CCN(Cc4ccccc4)CC3)ccc21,81%
2,Cn1c(=O)oc2cc(NC(=O)CCN3CCC(c4ccccc4)CC3)ccc21,25%
3,Cn1c(=O)sc2cc(NC(=O)CCN3CCN(c4ccccc4)CC3)ccc21,34%
4,Cn1c(=O)sc2cc(NC(=O)CCN3CCN(c4ccc(F)cc4)CC3)ccc21,37%
5,Cn1c(=O)oc2cc(NC(=O)CCN3CCN(Cc4ccc(Cl)cc4)CC3)ccc21,40%
6,Cn1c(=O)sc2cc(NC(=O)CCN3CCC(Cc4ccccc4)CC3)ccc21,62%
7,Cn1c(=O)sc2cc(NC(=O)CCCN3CCN(Cc4ccccc4)CC3)ccc21,93%
8,Cn1c(=O)oc2cc(NC(=O)CCCN3CCN(Cc4ccccc4)CC3)ccc21,94%
9,Cn1c(=O)oc2cc(NC(=O)CCN3CCC(Cc4ccccc4)CC3)ccc21,64%
10,CN(CCC(=O)Nc1ccc2c(c1)oc(=O)n2C)Cc1ccccc1,58%
11,CN(CCC(=O)Nc1ccc2c(c1)sc(=O)n2C)Cc1ccccc1,63%
12,Cn1c(=O)sc2cc(NC(=O)CCN3CCN(Cc4ccccc4)CC3)ccc21,92%
13,Cn1c(=O)oc2cc(NC(=O)CCN3CCN(Cc4ccc(F)cc4)CC3)ccc21,66%
14,Cn1c(=O)oc2cc(NC(=O)CCCCN3CCN(Cc4ccccc4)CC3)ccc21,82%
15,Cn1c(=O)sc2cc(NC(=O)CCCCN3CCN(Cc4ccccc4)CC3)ccc21,87%
16,Cn1c(=O)oc2cc(C(=O)CCN3CCN(Cc4ccccc4)CC3)ccc21,97%

# Target: Cholinesterase (Equus caballus, UniProt P81908)
# Test: Inhibition of equine serum BChE using butyrylthiocholine iodide as substrate preincubated for 10 mins followed by substrate addition and measured for 10 mins by Ellman's method
# Details: not given
# How it was run: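 BChE (0.8 U/mL solution) preincubated with inhibitor 10 min at 25 °C in Tris-HCl pH 8.0 with DTNB and 1% DMSO, then BTI (30 mM stock) added. A412 read over 10 min, blank-corrected. IC50 from log[inhibitor] versus % inhibition. Triplicate, mean ± SD.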
# Chain of Cholinesterase (P81908 whole entry): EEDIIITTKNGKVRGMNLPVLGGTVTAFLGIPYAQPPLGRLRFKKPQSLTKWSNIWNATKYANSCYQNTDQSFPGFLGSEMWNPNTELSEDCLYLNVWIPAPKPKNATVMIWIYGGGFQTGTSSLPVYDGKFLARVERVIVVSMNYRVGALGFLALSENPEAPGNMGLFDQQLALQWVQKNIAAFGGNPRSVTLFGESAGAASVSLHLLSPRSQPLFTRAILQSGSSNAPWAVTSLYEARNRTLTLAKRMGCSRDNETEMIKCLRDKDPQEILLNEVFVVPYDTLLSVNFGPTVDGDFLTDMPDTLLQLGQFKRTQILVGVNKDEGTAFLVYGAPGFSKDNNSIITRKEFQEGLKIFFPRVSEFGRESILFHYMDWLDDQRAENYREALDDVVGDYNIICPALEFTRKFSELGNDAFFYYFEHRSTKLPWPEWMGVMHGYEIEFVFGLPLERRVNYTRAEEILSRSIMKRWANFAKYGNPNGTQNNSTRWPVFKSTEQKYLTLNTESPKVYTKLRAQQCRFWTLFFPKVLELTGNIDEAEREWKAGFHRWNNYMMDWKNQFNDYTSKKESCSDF
row,SMILES,IC50
1,Cn1c(=O)sc2cc(NC(=O)CCN3CCC(Cc4ccccc4)CC3)ccc21,75.4 µM
2,CN(CCC(=O)Nc1ccc2c(c1)sc(=O)n2C)Cc1ccccc1,42 µM

# Tested on: THP-1
# Test: Antiinflammatory activity in LPS-induced human THP-1 cells assessed as reduction in IL6 release at 10 uM peincubated for 1 hr followed by LPS stimulation and measured after 24 hrs by EIA
# Type: functional, cell-based
# Details: time 25.0 hrs
# How it was run: as §1
row,SMILES,Activity
1,Cn1c(=O)oc2cc(NC(=O)CCN3CCN(Cc4ccccc4)CC3)ccc21,Active
2,Cn1c(=O)sc2cc(NC(=O)CCCN3CCN(Cc4ccccc4)CC3)ccc21,Active
3,Cn1c(=O)oc2cc(NC(=O)CCCN3CCN(Cc4ccccc4)CC3)ccc21,Active
4,Cn1c(=O)sc2cc(NC(=O)CCN3CCN(Cc4ccccc4)CC3)ccc21,Active
5,Cn1c(=O)oc2cc(C(=O)CCN3CCN(Cc4ccccc4)CC3)ccc21,Active

# Tested on: THP-1
# Test: Antiinflammatory activity in LPS-induced human THP-1 cells assessed as reduction in nitric oxide release at 10 uM peincubated for 1 hr followed by LPS stimulation and measured after 24 hrs by ELISA
# Type: functional, cell-based
# Details: time 25.0 hrs
# How it was run: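 THP-1 cells plated overnight at 4×10⁴ cells/well, given test compound 1 h before 100 ng/ml LPS (E. coli O111:B4), then incubated 24 h. Cell-free supernatants stored at −20 °C, then NO measured by ELISA kit (sensitivity 1,12 […]) from a standard curve. Untreated cells as negative control, LPS-only as positive control. At least triplicate.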
row,SMILES,Activity
1,Cn1c(=O)oc2cc(NC(=O)CCN3CCN(Cc4ccccc4)CC3)ccc21,Active
2,Cn1c(=O)sc2cc(NC(=O)CCCN3CCN(Cc4ccccc4)CC3)ccc21,Active
3,Cn1c(=O)oc2cc(NC(=O)CCCN3CCN(Cc4ccccc4)CC3)ccc21,Active
4,Cn1c(=O)sc2cc(NC(=O)CCN3CCN(Cc4ccccc4)CC3)ccc21,Active
5,Cn1c(=O)oc2cc(C(=O)CCN3CCN(Cc4ccccc4)CC3)ccc21,Active

# Target: Cholinesterase (Equus caballus) (UniProt P81908)
# Test: Inhibition of equine serum BChE at 100 uM using butyrylthiocholine iodide as substrate preincubated for 10 mins followed by substrate addition and measured for 10 mins by Ellman's method relative to control
# Details: time 20.0 min
# How it was run: as §2
# Chain of Cholinesterase (Equus caballus) (P81908 whole entry): as above
row,SMILES,inhibition
1,Cn1c(=O)oc2cc(NC(=O)CCN3CCN(Cc4ccccc4)CC3)ccc21,30%
2,Cn1c(=O)oc2cc(NC(=O)CCN3CCC(c4ccccc4)CC3)ccc21,< 10%
3,Cn1c(=O)sc2cc(NC(=O)CCN3CCN(c4ccccc4)CC3)ccc21,< 10%
4,Cn1c(=O)sc2cc(NC(=O)CCN3CCN(c4ccc(F)cc4)CC3)ccc21,< 10%
5,Cn1c(=O)oc2cc(NC(=O)CCN3CCN(Cc4ccc(Cl)cc4)CC3)ccc21,< 10%
6,Cn1c(=O)sc2cc(NC(=O)CCN3CCC(Cc4ccccc4)CC3)ccc21,60%
7,Cn1c(=O)sc2cc(NC(=O)CCCN3CCN(Cc4ccccc4)CC3)ccc21,< 10%
8,Cn1c(=O)oc2cc(NC(=O)CCCN3CCN(Cc4ccccc4)CC3)ccc21,< 10%
9,Cn1c(=O)oc2cc(NC(=O)CCN3CCC(Cc4ccccc4)CC3)ccc21,47%
10,CN(CCC(=O)Nc1ccc2c(c1)oc(=O)n2C)Cc1ccccc1,42%
11,CN(CCC(=O)Nc1ccc2c(c1)sc(=O)n2C)Cc1ccccc1,70%
12,Cn1c(=O)sc2cc(NC(=O)CCN3CCN(Cc4ccccc4)CC3)ccc21,< 10%
13,Cn1c(=O)oc2cc(NC(=O)CCN3CCN(Cc4ccc(F)cc4)CC3)ccc21,21%
14,Cn1c(=O)oc2cc(NC(=O)CCCCN3CCN(Cc4ccccc4)CC3)ccc21,< 10%
15,Cn1c(=O)sc2cc(NC(=O)CCCCN3CCN(Cc4ccccc4)CC3)ccc21,< 10%
16,Cn1c(=O)oc2cc(C(=O)CCN3CCN(Cc4ccccc4)CC3)ccc21,< 10%

# Tested on: not listed separately
# Test: Antioxidant activity assessed as trolox equivalent of AAPH radical scavenging activity at 10 uM measured every min for 90 mins by ORAC-FL assay
# Type: functional
# Details: not given
# How it was run: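 ORAC-FL in 75 mM phosphate buffer pH 7.4. Sample and fluorescein (150 nM final) preincubated 15 min at 37 °C, then AAPH (12 mM final) added. Fluorescence (ex 485/em 535 nm) read each minute for 90 min. Net AUC after blank subtraction, converted to Trolox equivalents from a Trolox curve (0.5–8, final; Trolox = 1). Duplicate wells, three independent assays.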
row,SMILES,Activity
1,Cn1c(=O)oc2cc(NC(=O)CCN3CCN(Cc4ccccc4)CC3)ccc21,3.78 equiv
2,Cn1c(=O)oc2cc(NC(=O)CCN3CCC(c4ccccc4)CC3)ccc21,4.09 equiv
3,Cn1c(=O)sc2cc(NC(=O)CCN3CCN(c4ccccc4)CC3)ccc21,4.24 equiv
4,Cn1c(=O)sc2cc(NC(=O)CCN3CCN(c4ccc(F)cc4)CC3)ccc21,4.03 equiv
5,Cn1c(=O)oc2cc(NC(=O)CCN3CCN(Cc4ccc(Cl)cc4)CC3)ccc21,4.19 equiv
6,Cn1c(=O)sc2cc(NC(=O)CCN3CCC(Cc4ccccc4)CC3)ccc21,4.01 equiv
7,Cn1c(=O)sc2cc(NC(=O)CCCN3CCN(Cc4ccccc4)CC3)ccc21,3.91 equiv
8,Cn1c(=O)oc2cc(NC(=O)CCCN3CCN(Cc4ccccc4)CC3)ccc21,3.97 equiv
9,Cn1c(=O)oc2cc(NC(=O)CCN3CCC(Cc4ccccc4)CC3)ccc21,3.87 equiv
10,CN(CCC(=O)Nc1ccc2c(c1)oc(=O)n2C)Cc1ccccc1,4.3 equiv
11,CN(CCC(=O)Nc1ccc2c(c1)sc(=O)n2C)Cc1ccccc1,3.9 equiv
12,Cn1c(=O)sc2cc(NC(=O)CCN3CCN(Cc4ccccc4)CC3)ccc21,4.08 equiv
13,Cn1c(=O)oc2cc(NC(=O)CCN3CCN(Cc4ccc(F)cc4)CC3)ccc21,3.92 equiv
14,Cn1c(=O)oc2cc(NC(=O)CCCCN3CCN(Cc4ccccc4)CC3)ccc21,2.63 equiv
15,Cn1c(=O)sc2cc(NC(=O)CCCCN3CCN(Cc4ccccc4)CC3)ccc21,2.67 equiv
16,Cn1c(=O)oc2cc(C(=O)CCN3CCN(Cc4ccccc4)CC3)ccc21,3.03 equiv
